From ChEMBL document CHEMBL4513216, “Probing the Open Global Health Chemical Diversity Library for Multistage-Active Starting Points for Next-Generation Antimalarials” (ACS Infect Dis, 2020)

Assay: Toxicity liver stage against HepG2, at 10uM
Assay type: cell-based
Design: test concentration 10 uM, cell line HepG2-A16-CD81EGFP
Details: human, HepG2-A16-CD81EGFP cells; read-out: INHIBITION
Procedure, shortened: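 Uninfected HepG2-A16-CD81EGFP cells, 3 × 10^3 per well, 1536-well, plated on prespotted compound at 10 μM final, parasite-free screening media added to match infected plates; puromycin 10 μM positive, DMSO 0.5% negative; run in parallel with 48 h PbLuc assay at 37 °C, 5% CO2; viability by CellTiter-Glo luminescence, normalized to controls.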

In order of rising cytotoxicity at 10 µM:
1. CCO[C@@H]1CC[C@H]2[C@H]1OCCN2CCOCc1ccccc1  -111%
2. Cc1noc(C)c1CN1CCC2(CC1)C(c1cnn(C)c1)CC(=O)N2C (stereo not given)  -106%
3. COCc1ccccc1C(=O)N1CCCC(c2cc(C)[nH]n2)C1 (stereo not given)  -23.2%
4. CC(C)(N)C(=O)N1CCCC(c2cncc(Oc3cccnc3)n2)C1 (stereo not given)  -20.6%
5. Cc1nc(C)n(C2CCCN(C(=O)c3csc(CC(C)C)n3)C2)n1 (stereo not given)  -17.3%
6. NCc1cc(-c2ccccc2)n2nccc2n1  -14.7%
7. CCCOc1ncccc1CNc1nnc(C)c(C)c1C#N  -14.3%
8. CCOc1ncccc1NC(=O)NC1CCN(C(=O)C2CC2)CC1  -13.6%
9. C1CC(CN2CCO[C@H]3[C@H](OCC4CC4)CC[C@@H]32)CCO1  -13.3%
10. CCCc1noc(CN2CCCC2c2noc(C3CC3)n2)n1 (stereo not given)  -13%
11. CC(C)(CN1CCCC1)CN1CCC(Cn2cc(C3CC3)nn2)CC1  -12.2%
12. CCCc1nnc(N2CCN(Cc3ccccc3OC)CC2)o1  -12%
13. COc1cccc(-c2noc(C3CCN(CC(N)=O)C3)n2)c1 (stereo not given)  -11.3%
14. O=C(CCc1ccsc1)N1CCCC(n2cncn2)C1 (stereo not given)  -9.47%
15. COc1cccc(C(=O)NC(c2ccccn2)C2CCC(CN)CC2)c1 (stereo not given)  -9.33%
16. CC(NC(=O)NCCCOc1ccccc1F)c1nncn1C (stereo not given)  -8.77%
17. CNC(=O)CCc1cc(C)nc(C2CCCN2)c1 (stereo not given)  -8.49%
18. Cc1nnc(CN(C)C2CCN(Cc3nnc(C4CCC4)o3)C2)n1C (stereo not given)  -8.15%
19. Cc1cc(NC(=O)N2CCN(c3cccs3)CC2)ccc1C(N)=O  -7.79%
20. Cc1nc(-c2cccc(C(=O)O)c2)cc(C2CCCN(C(C)C)C2)n1 (stereo not given)  -7.44%
21. CC(C)c1cc(C(=O)N2CCC3(CC2)c2ccccc2[C@@H](N)[C@@H]3O)cs1  -7.34%
22. CCCSCC(=O)N1CCC2(CC1)CC(c1ccccc1)CN(C)C2 (stereo not given)  -7.29%
23. CCn1c(C)nnc1CN(C)C1CCN(CCc2cccs2)C1 (stereo not given)  -7.12%
24. Cc1ccc(N2CC[C@@H](NC(=O)c3cnccn3)[C@H](O)C2)nn1  -6.79%
25. CN(C)C(=O)C1CN(Cc2c[nH]cn2)CCN(C2CCOCC2)C1 (stereo not given)  -5.97%
26. Cc1nn(CCC(=O)N2CCCC(OCc3cccnc3)C2)c(C)c1C (stereo not given)  -5.47%
27. CCN1CCN(c2ccc(C(=O)NC(C)C(=O)N(C)C)cc2)CC1 (stereo not given)  -4.98%
28. CN(C)c1ncccc1CNC(=O)NCc1cccs1  -4.87%
29. Cc1cc(N2CCC(c3nccn3Cc3cscn3)CC2)ccn1  -4.72%
30. CC(=O)Nc1nc(C(=O)N2CCC(Nc3cccnn3)CC2)cs1  -4.67%
31. Cc1nc2cc(=O)[nH]n2c(C)c1CNC(=O)c1cnn(C(C)(C)C)c1  -4.01%
32. CC(=O)N1CCCN(C(C(=O)O)c2ccc(C)cc2C)CC1 (stereo not given)  -3.98%
33. c1ccc(-c2nc(CN3CCn4c(nnc4C4CC4)C3)cs2)cc1  -3.92%
34. C1CC(CN2CCOCC3(CCN(C4CCOCC4)C3)C2)CCO1 (stereo not given)  -3.37%
35. Cc1nc(CNC(=O)NC(C)c2ccc3c(c2)OCCO3)cs1 (stereo not given)  -2.61%
36. CCN(CC)C(=O)c1cc(Br)cc(S(=O)(=O)N2CCOCC2)c1F  -2.43%
37. CCn1cc(CN2CCC(c3[nH]ncc3S(C)(=O)=O)C2)cn1 (stereo not given)  -2.33%
38. O=C(O)c1cccnc1CN1CCCCC1CCc1cccc(O)c1 (stereo not given)  -1.84%
39. COc1cccc(CC(=O)N2CCCSCC2CN2CCCC2)c1 (stereo not given)  -1.42%
40. CN(C)c1nc(N)nc(CSCCC(=O)Nc2ccc(F)cc2)n1  -1.33%
41. COc1ccc(Cl)cc1-c1cc(NC(=O)C2CNC(=O)N2)[nH]n1 (stereo not given)  -1.12%
42. Cc1c(Cl)cccc1NC(=O)N1CCC2(CC1)NC(=O)CC2C(=O)O (stereo not given)  -1%
43. Cc1cc2c(=O)n3c(nc2s1)CCN(C(=O)c1scnc1C)CC3  -0.774%
44. CS(=O)(=O)NCCC(=O)NCc1cccnc1-n1cnc2ccccc21  -0.0143%
45. CN(C)c1ncc(-c2ccncc2)c(CCNC(=O)C2CC2)n1  0.05%
46. Cc1noc(C)c1S(=O)(=O)N1CCC(Oc2cccnn2)CC1  0.0701%
47. O=C(N1CCCC1)N1C[C@H]2CC[C@@]3(N=C(c4ccccc4)NC3=O)[C@H]2C1  0.516%
48. O=C(NCCn1cccc1)C1CCC(=O)N(C2CCCC2)C1 (stereo not given)  0.622%
49. Cc1cc(NC2CCN(Cc3ccccn3)CC2)n2nc(C)c(C)c2n1  0.951%
50. COc1c(CNC2CCc3cc(F)ccc32)c(C(C)C)nn1C (stereo not given)  1.16%
51. CN(C)S(=O)(=O)Nc1ccc(Oc2ccc3c(c2)OCO3)cc1  1.43%
52. CCc1nc(NS(=O)(=O)c2cc(C)cc(F)c2)no1  2.31%
53. CCC1=N[C@@]2(CC[C@@H]3CN(S(C)(=O)=O)C[C@@H]32)C(=O)N1CC(C)C  2.58%
54. CC(=O)N1CC[C@@]2(C(=O)Nc3ccccc3)CCN(S(C)(=O)=O)CC[C@@H]12  2.96%
55. CC(C)OCCCNC(=O)Nc1cccc2ncccc12  2.96%
56. CC(C)[C@@H]1CN(C(=O)NCCc2ccccc2)C[C@H]1NS(=O)(=O)N(C)C  3.08%
57. O=C1CCc2cc(S(=O)(=O)NCc3cc4n(n3)CCNC4)ccc2N1  3.28%
58. CNC(=O)[C@@H]1C[C@H](n2cc(-c3ccc(CN4CC=CC4)cc3)nn2)CN1  3.46%
59. COc1cccc(C(=O)N2CCN(C(=O)CCCn3ccnc3)CC2)c1  3.82%
60. CCC(C)(CCO)NC(=O)c1ccon1 (stereo not given)  4.13%
61. CCCS(=O)(=O)N1CCC2(CN(c3ccccc3)C(=O)CN2C)C1 (stereo not given)  4.15%
62. Cc1ncc(CN(C)CC2CCCN2c2cccnn2)s1 (stereo not given)  4.19%
63. CC(C)NC(=O)c1nc2c(s1)CCCN2c1ccccc1  4.29%
64. O=C(NCc1nnc2n1CCCCC2)N1CCc2ccccc2C1  4.66%
65. Cc1cccc(-c2noc(CN3CCC(N4CCNC4=O)CC3)n2)c1  5.34%
66. CCC(=O)N1CCOC(c2cc(Nc3nncs3)cc(C)n2)C1 (stereo not given)  5.67%
67. Cc1nn(-c2ccccc2)c(C)c1CN1CCNCC1  6.19%
68. Cc1noc(COCC(=O)N2CCCCC2c2nccs2)n1 (stereo not given)  6.9%
69. c1ccc(-c2nccc(N3CCc4c(ncn4C4CC4)C3)n2)cc1  7.22%
70. CC(C)N(C)Cc1ncn2c1CN(CC(=O)N(C)C)CCC2  7.28%
71. COc1cccn(CC(=O)N2CCCC3(CCOCC3)C2)c1=O  8.78%
72. COCCN1C(=O)CCC12CCC(NCc1cccc(C)n1)CC2 (stereo not given)  9.4%
73. CNC(=O)[C@@H]1[C@@H](c2ccccc2)CN2CCN(Cc3cccs3)C[C@H]12  11%
74. CC1CCN(C(=O)C2CCN(c3ccc(Cl)cc3C#N)CC2)CC1  11.8%
75. Cc1noc(C)c1CN1C[C@@H]2CCCO[C@@H]2[C@H](NS(C)(=O)=O)C1  12.2%
76. O=C(c1ccc[nH]1)N1CCOCC12CCCC2  12.3%
77. CCC(CN1CCCC1)NC(=O)Cc1c(C)[nH]c2c(C)cc(C)cc12 (stereo not given)  14.6%
78. Cc1cc2c(=O)n3c(nc2s1)CCN(C(=O)c1c(C)noc1C)CC3  17.7%
79. CC(C)(CO)CNC(=O)c1cc(-c2cc[nH]n2)n2ccccc12  20%
80. Cc1ccc2c(c1C)OCC2NCc1ccc(C#N)cc1 (stereo not given)  25.8%
